Measurements collected from several papers.
Lines come from different studies, so protocols differ.
FLT3 ITD: Receptor-type tyrosine-protein kinase FLT3 (FLT3, Homo sapiens, UniProt P36888, ITD)
TOP2A: DNA topoisomerase 2-alpha (TOP2A, Homo sapiens, UniProt P11388)
HTR2B: 5-hydroxytryptamine receptor 2B (HTR2B, Homo sapiens, UniProt P41595)
TNKS2: Poly [ADP-ribose] polymerase tankyrase-2 (TNKS2, Homo sapiens, UniProt Q9H2K2)

Compound	target	observed	mode	method	IC50
CN(C)CCNC(=O)c1ccc(-c2nc3ccc4[nH]ncc4c3c3c2CCCC3)c(F)c1	FLT3 ITD	enzyme activity	inhibitor	–	112 nM
Cc1cc(C(=O)N2CC(N3CCN(C(=O)c4nccs4)CC3)C2)ccc1-c1ccc(F)c(Cl)c1	Monoglyceride lipase (MGLL, Homo sapiens, UniProt Q99685)	enzyme activity	inhibitor	fluorescence	5.15 nM
CCCCCCC#Cc1cncc(-c2nnc(SCc3cc([N+](=O)[O-])cc([N+](=O)[O-])c3)n2CCCN)c1	mraY (Staphylococcus aureus, UniProt Q2FZ93)	enzyme activity	inhibitor	–	25000 nM
Fc1ccccc1Nc1nc(-c2ccncc2)nc2c1CNCC2	TOP2A	enzyme activity	inhibitor	–	4500 nM
CN1CCC(CNc2ccc3ncc(-c4cccc(OC(F)(F)F)c4)n3n2)CC1	HTR2B	calcium signal	antagonist	–	2810 nM
Cc1n[nH]c2ccc3nc(-c4ccc(C(=O)NCCN(C)C)cc4)c4c(c3c12)CCCCC4	Receptor-type tyrosine-protein kinase FLT3 (FLT3, Homo sapiens, UniProt P36888, F691L)	enzyme activity	inhibitor	–	104 nM
CC(C)(O)c1ccc(-c2nc3cc(NC(=O)c4cnc(Oc5ccccc5)nc4)ccc3c(=O)[nH]2)cc1	TNKS2	enzyme activity	inhibitor	–	7.96 nM
CN(C)CCNC(=O)c1ccc(-c2nc3ccc4[nH]ncc4c3c3c2CCCCC3)cc1	Receptor-type tyrosine-protein kinase FLT3 (FLT3, Homo sapiens, UniProt P36888)	enzyme activity	inhibitor	–	48 nM
CC(C)(O)c1ccc(-c2nc3cc(NC(=O)c4ccc(-c5ccccc5)cc4)ccc3c(=O)[nH]2)cc1	TNKS2	enzyme activity	inhibitor	–	35 nM
C=CCn1c(=O)c2cnc(Nc3ccc(N4CCN(C)CC4)cc3)nc2n1-c1ccc2c(n1)[C@@](O)(CC)CC2	Serine/threonine-protein kinase PLK1 (PLK1, Homo sapiens, UniProt P53350)	target engagement in cells	–	BRET	> 10000 nM
CNC(=O)[C@H](Cc1c[nH]c2ccccc12)NC(=O)[C@@H](CC(=O)NO)CC(C)C	Stromelysin-1 (MMP3, Homo sapiens, UniProt P08254)	enzyme activity	inhibitor	–	12.5 nM
Fc1cccc(Nc2nc(-c3ccncc3)nc3c2CNCC3)c1	TOP2A	enzyme activity	inhibitor	–	25000 nM
CN(C)CCNC(=O)c1ccc(-c2nc3ccc4[nH]ncc4c3c3c2CCC3)cc1	FLT3 ITD	enzyme activity	inhibitor	–	659 nM
CNC(=O)c1ccc(C(=O)Nc2ccc3c(=O)[nH]c(-c4ccc(C(C)(C)O)cc4)nc3c2)cc1	TNKS2	enzyme activity	inhibitor	–	30.4 nM
Cc1cc(-c2ccccc2)nnc1NCCN1CCOCC1	HTR2B	calcium signal	antagonist	–	6200 nM
